Calls of active or inactive are those of the source. The rule behind the calls is not given here.
Experiments:
HOP-62 = test: Growth inhibition of human HOP62 cells; type: functional
IGROV-1 = test: Growth inhibition of human IGROV1 cells; type: functional
[1] = Growth inhibition of human BT549 cells; type: functional
M14 = test: Growth inhibition of human M14 cells; type: functional
DU-145 = test: Growth inhibition of human DU145 cells; type: functional
[2] = Growth inhibition of human UACC257 cells; type: functional
[3] = target: T1, Proteasome Macropain subunit MB1 (Homo sapiens) (UniProt P28074); test: Inhibition of chymotrypsin-like activity of 20S proteasome in human erythrocytes using Suc-Leu-Leu-Val-Tyr-AMC as substrate at 20 uM by fluorescence assay relative to control
T1 sequence (whole entry): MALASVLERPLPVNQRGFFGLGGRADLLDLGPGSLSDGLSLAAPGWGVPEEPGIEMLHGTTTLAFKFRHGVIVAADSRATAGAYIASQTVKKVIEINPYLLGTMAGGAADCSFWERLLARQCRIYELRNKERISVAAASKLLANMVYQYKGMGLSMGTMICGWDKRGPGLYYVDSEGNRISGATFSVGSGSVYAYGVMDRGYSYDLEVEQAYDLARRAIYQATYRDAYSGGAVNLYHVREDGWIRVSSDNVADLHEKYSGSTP
Summary of the method: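 Single inhibitor concentration, equivalent DMSO as negative control. AMC fluorescence read at ex 380/em 460 nm; percent inhibition of ChT-L activity.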

[4] = target: Proteasome Macropain subunit (Homo sapiens) (UniProt P49721); test: Inhibition of trypsin-like activity of 20S proteasome in human erythrocytes using Boc-Leu-Arg-Arg-AMC as substrate by fluorescence assay; type: cell-based
Chain of Proteasome Macropain subunit (Homo sapiens) (P49721 whole entry): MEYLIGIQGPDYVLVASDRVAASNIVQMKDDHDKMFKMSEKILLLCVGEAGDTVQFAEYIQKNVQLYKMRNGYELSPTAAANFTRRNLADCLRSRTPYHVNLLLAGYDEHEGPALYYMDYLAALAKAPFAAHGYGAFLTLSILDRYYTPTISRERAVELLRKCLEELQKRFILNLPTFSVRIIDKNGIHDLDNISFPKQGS
Summary of the method: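 Human 20S proteasome 0.0025 mg/mL at 30 °C in 50 mM Tris pH 7.4, 50 mM NaCl, 0.5 mM EDTA, 0.03% SDS, 7.5% DMSO. Varied inhibitor concentrations; AMC release monitored continuously for 10 min, ex 380/em 460 nm. Ki derived from progress-curve IC50 fit.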

[5] = Growth inhibition of human UACC62 cells; type: functional; conditions: UACC-62
[6] = Cytotoxicity against human colon cancer cells assessed as cell growth at 10 uM relative to control; type: functional; conditions: Cancer cell lines, read-out: Activity
Summary of the method: (§1)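 Single-concentration screen against a panel of human cancer cell lines. Each value is the mean percent growth across the cell lines of that tumour subpanel.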

[7] = Growth inhibition of human Hs 578T cells; type: functional
[8] = Growth inhibition of human OVCAR3 cells; type: functional; conditions: OVCAR-3
SR = test: Growth inhibition of human SR cells; type: functional
Chymotrypsinogen A = Chymotrypsinogen A (Bos taurus, UniProt P00766); test: Inhibition of bovine pancreatic alpha-chymotrypsin using Suc-Leu-Leu-Val-Tyr-AMC as substrate by fluorescence assay
Summary of the method: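 Enzyme incubated at 20 °C in 50 mM Tris pH 8.0, 100 mM NaCl, 5 mM EDTA, 7.5% DMSO with varied inhibitor concentrations. Substrate hydrolysis followed for 10 min. Ki from progress curves; mean of three determinations.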

NCI-H322M = test: Growth inhibition of human NCI-H322M cells; type: functional
786-0 = test: Growth inhibition of human 786-0 cells; type: functional
[9] = Cytotoxicity against human melanoma cells assessed as cell growth at 10 uM relative to control; type: functional; conditions: read-out: Activity; summary of the method: as §1
[10] = Cytotoxicity against human ovarian cancer cells assessed as cell growth at 10 uM relative to control; type: functional; conditions: Cancer cell lines, read-out: Activity; summary of the method: as §1
[11] = Growth inhibition of human HCC2998 cells; type: functional; conditions: HCC 2998
MDA-MB-231 = test: Growth inhibition of human MDA-MB-231 cells; type: functional
SW-620 = test: Growth inhibition of human SW620 cells; type: functional
TK-10 = test: Growth inhibition of human TK10 cells; type: functional
[12] = Cytotoxicity against human NSCLC cells assessed as cell growth at 10 uM relative to control; type: functional; conditions: read-out: Activity; summary of the method: as §1
[13] = Cytotoxicity against human CNSC cells assessed as cell growth at 10 uM relative to control; type: functional; conditions: read-out: Activity; summary of the method: as §1
NCI-H460 = test: Growth inhibition of human NCI-H460 cells; type: functional
[14] = Growth inhibition of human NCI-ADR-RES cells; type: functional
NCI-H226 = test: Growth inhibition of human NCI-H226 cells; type: functional
[15] = Growth inhibition of human HCT15 cells; type: functional
K562 = test: Growth inhibition of human K562 cells; type: functional
PC-3 = test: Growth inhibition of human PC3 cells; type: functional
HCT-116 = test: Growth inhibition of human HCT116 cells; type: functional
[16] = read-out: LC50 (the source's name)

Q: With `CC(C)C[C@H](NC(=O)CCn1ccc2ccccc2c1=O)B(O)O` as the compound, how does the GI50 (HOP-62) read?
A: 4.51 µM

Q: And the TGI (HOP-62)?
A: 22.1 µM

Q: What about the CC50 (HOP-62; [16]) of the same compound?
A: 96.4 µM

Q: What about the GI50 (IGROV-1) of the same compound?
A: 12.3 µM

Q: What about the LC50 (IGROV-1) of the same compound?
A: > 100 µM

Q: What about the TGI (IGROV-1) of the same compound?
A: > 100 µM

Q: What about the GI50 ([1]; BT-549) of the same compound?
A: 2.21 µM

Q: And the TGI ([1]; BT-549)?
A: 17.1 µM

Q: And the CC50 ([1]; BT-549, read-out: LC50 (the source's name))?
A: > 100 µM

Q: And the GI50 (M14)?
A: 4.23 µM

Q: And the LC50 (concentration killing 50% of cells) (M14)?
A: > 100 µM

Q: What about the TGI (M14) of the same compound?
A: > 100 µM

Q: What about the GI50 (DU-145) of the same compound?
A: 9.13 µM

Q: What about the TGI (DU-145) of the same compound?
A: > 100 µM

Q: And the CC50 (DU-145; [16])?
A: > 100 µM

Q: And the GI50 ([2]; UACC-257)?
A: 3.68 µM

Q: What about the TGI ([2]; UACC-257) of the same compound?
A: 33.8 µM

Q: What about the CC50 ([2]; UACC-257, read-out: LC50 (the source's name)) of the same compound?
A: > 100 µM

Q: What about the inhibition [3] of the same compound?
A: > 40%

Q: And the inhibition [4]?
A: inactive

Q: What about the GI50 [5] of the same compound?
A: 4.29 µM

Q: And the LC50 (concentration killing 50% of cells) [5]?
A: > 100 µM

Q: What about the TGI [5] of the same compound?
A: 24.9 µM

Q: What about the growth at 10 µM [6] of the same compound?
A: 45.1%

Q: What about the GI50 [7] of the same compound?
A: 3.63 µM

Q: And the TGI [7]?
A: 48.7 µM

Q: What about the CC50 [7, 16] of the same compound?
A: > 100 µM

Q: And the GI50 [8]?
A: 1.97 µM

Q: What about the LC50 (concentration killing 50% of cells) [8] of the same compound?
A: 31.7 µM

Q: And the TGI [8]?
A: 5.66 µM

Q: And the GI50 (SR)?
A: 1.7 µM

Q: And the TGI (SR)?
A: 28.9 µM

Q: And the CC50 (SR; [16])?
A: > 100 µM

Q: And the Ki (Chymotrypsinogen A)?
A: Not Active

Q: What about the GI50 (NCI-H322M) of the same compound?
A: 76.8 µM

Q: What about the TGI (NCI-H322M) of the same compound?
A: > 100 µM

Q: What about the CC50 (NCI-H322M; [16]) of the same compound?
A: > 100 µM

Q: And the GI50 (786-0)?
A: 4.76 µM

Q: And the TGI (786-0)?
A: > 100 µM

Q: What about the CC50 (786-0; [16]) of the same compound?
A: > 100 µM

Q: And the growth at 10 µM [9]?
A: 30.5%

Q: What about the growth at 10 µM [10] of the same compound?
A: 73.1%

Q: And the GI50 [11]?
A: 6.08 µM

Q: What about the LC50 [11] of the same compound?
A: 66.4 µM

Q: What about the TGI [11] of the same compound?
A: 21.3 µM

Q: What about the GI50 (MDA-MB-231) of the same compound?
A: 9.45 µM

Q: And the TGI (MDA-MB-231)?
A: 59.3 µM

Q: And the CC50 (MDA-MB-231; [16])?
A: > 100 µM

Q: What about the GI50 (SW-620) of the same compound?
A: 3 µM

Q: What about the LC50 (SW-620) of the same compound?
A: 93.4 µM

Q: And the TGI (SW-620)?
A: 12 µM

Q: What about the GI50 (TK-10) of the same compound?
A: 2.93 µM

Q: And the LC50 (TK-10)?
A: > 100 µM

Q: What about the TGI (TK-10) of the same compound?
A: 9.8 µM

Q: What about the growth at 10 µM [12] of the same compound?
A: 60.3%

Q: What about the growth at 10 µM [13] of the same compound?
A: 52%

Q: What about the GI50 (NCI-H460) of the same compound?
A: 13 µM

Q: What about the LC50 (NCI-H460) of the same compound?
A: > 100 µM

Q: And the TGI (NCI-H460)?
A: 56.2 µM

Q: And the GI50 [14]?
A: 67.1 µM

Q: And the LC50 [14]?
A: > 100 µM

Q: What about the TGI [14] of the same compound?
A: > 100 µM

Q: And the GI50 (NCI-H226)?
A: 1.47 µM

Q: And the TGI (NCI-H226)?
A: 3.24 µM

Q: And the CC50 (NCI-H226; [16])?
A: 7.15 µM

Q: And the GI50 ([15]; HCT-15)?
A: 9.57 µM

Q: What about the TGI ([15]; HCT-15) of the same compound?
A: > 100 µM

Q: What about the CC50 ([15]; HCT-15, read-out: LC50 (the source's name)) of the same compound?
A: > 100 µM

Q: What about the GI50 (K562) of the same compound?
A: 4.97 µM

Q: And the TGI (K562)?
A: > 100 µM

Q: And the CC50 (K562; [16])?
A: > 100 µM

Q: What about the GI50 (PC-3) of the same compound?
A: 5.77 µM

Q: What about the TGI (PC-3) of the same compound?
A: > 100 µM

Q: And the CC50 (PC-3; [16])?
A: > 100 µM

Q: What about the GI50 (HCT-116) of the same compound?
A: 1.55 µM

Q: What about the LC50 (HCT-116) of the same compound?
A: > 100 µM

Q: And the TGI (HCT-116)?
A: 19.8 µM

Source: ChEMBL document CHEMBL3286129, “Optimization of peptidomimetic boronates bearing a P3 bicyclic scaffold as proteasome inhibitors” (Eur J Med Chem, 2014)
